Data taken from ChEMBL document CHEMBL1806370, “Development of novel naphthalimide derivatives and their evaluation as potential melanoma therapeutics” (Eur J Med Chem, 2011).

Key:
[1] = test system: UACC-903; test: Antitumor activity against human UACC-903 cells xenografted in athymic Harlan Sprague-Dawley nude mouse assessed as reduction in tumor growth at 8.5 to 10 mg/kg, ip administered thrice per week for 24 days measured after 21 days; format: functional; conditions: dose mg/kg 8.5-10; route intraperitoneal
Method in brief: (§1)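 Female athymic nude mice, 4–6 weeks old, received 5×10^6 UACC 903 cells s.c. in DMEM/10% FBS above both rib cages. After six days they were randomized at 5 mice/group, 2 tumors/mouse. Dosing was i.p. Mon/Wed/Fri, with one arm dosed daily; controls got DMSO vehicle. Tumor dimensions (calipers, mm³) and body weight were recorded three times weekly.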

[2] = test system: Mus musculus; test: Systemic toxicity in Swiss Webster mouse assessed as mortality at 15 mg/kg, ip administered every day for 28 days; format: organism-based; design: dose 15 mg/kg, route intraperitoneal; conditions: in vivo, 672 h
Method in brief: (§2)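 Swiss Webster mice, n = 4 per group, dosed i.p. once daily for 28 days at 5, 7.5, 10 or 15 mg/kg body weight. Body weight recorded twice per week; deaths noted over the dosing period.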

[3] = Cytotoxicity against human SK-MEL-37 cells after 72 hrs by MTS assay; format: functional, cell-based
Method in brief: (§3)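 Cells in DMEM with 10% FBS at 37 °C and 5% CO2 were plated at 5×10^3 per well and grown 24 h. They were then exposed 24 or 72 h to 0.5, 1, 5, 10, 25 and 50 µM, with final DMSO 0.5% and DMSO controls. MTS/PMS was added for 4 h at 37 °C. A492 was read with the medium blank subtracted and expressed as % of control. IC50 was taken from three independent experiments (mean ± S.E.).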

[4] = test system: UACC-903; test: Induction of apoptosis in human UACC-903 cells assessed as viable cells at 25 uM after 24 hrs using annexin-V-PE/7-AAD double staining by flow cytometry; format: functional; conditions: UACC-903, 24 h, read-out: Activity
Method in brief: (§4)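 UACC 903 cells were exposed 24 h at 37 °C to 1, 5 or 25 µM, with DMSO as control. Cells were harvested, washed twice in cold PBS and resuspended at 1×10^6 cells/mL in binding buffer. They were stained with 7-AAD plus PE Annexin V for 20 min at room temperature in the dark and run by flow cytometry within 1 h. Gating: double-negative live, 7-AAD+ dead, Annexin V+/7-AAD− early apoptotic. Three separate experiments.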

[5] = test system: UACC-903; test: Induction of apoptosis in human UACC-903 cells assessed as viable cells at 5 uM after 24 hrs using annexin-V-PE/7-AAD double staining by flow cytometry; format: functional; conditions: UACC-903, 24 h, read-out: Activity; method in brief: as §4
[6] = test system: UACC-903; test: Cytotoxicity against human UACC-903 cells assessed as decrease in cell viability after 72 hrs by MTS assay; format: functional, cell-based; method in brief: as §3
[7] = test system: SK-MEL-37 (Homo sapiens); test: Cytotoxicity against human SK-MEL-37 cells assessed as decrease in cell viability after 24 hrs by MTS assay
[8] = test system: Mus musculus; test: Systemic toxicity in athymic Harlan Sprague-Dawley nude mouse xenografted with human UACC-903 cells assessed as reduction in body weight at 8.5 to 10 mg/kg, ip administered thrice a week for 24 days; format: organism-based; design: dose 8.5-10 mg/kg, route intraperitoneal; conditions: in vivo, 576 h; method in brief: as §1
[9] = Cytotoxicity against human 1205 Lu cells after 24 hrs by MTS assay; format: functional, cell-based; method in brief: as §3
[10] = test system: UACC-903; test: Induction of apoptosis in human UACC-903 cells assessed as late apoptotic cells at 25 uM after 24 hrs using annexin-V-PE/7-AAD double staining by flow cytometry; format: functional; method in brief: as §4
[11] = Cytotoxicity against human 1205 Lu cells after 72 hrs by MTS assay; format: functional, cell-based; method in brief: as §3
[12] = test system: UACC-903; test: Cytotoxicity against human UACC-903 cells after 72 hrs by MTS assay; format: functional, cell-based; conditions: UACC-903, 72 h; method in brief: as §3
[13] = test system: UACC-903; test: Induction of apoptosis in human UACC-903 cells assessed as viable cells at 1 uM after 24 hrs using annexin-V-PE/7-AAD double staining by flow cytometry; format: functional; conditions: UACC-903, 24 h, read-out: Activity; method in brief: as §4
[14] = test system: Mus musculus; test: Systemic toxicity in Swiss Webster mouse assessed as weight loss at 10 mg/kg, ip administered every day for 28 days; format: organism-based; design: dose 10 mg/kg, route intraperitoneal; conditions: in vivo, 672 h; method in brief: as §2
[15] = test system: UACC-903; test: Induction of apoptosis in human UACC-903 cells assessed as late apoptotic cells at 1 uM after 24 hrs using annexin-V-PE/7-AAD double staining by flow cytometry; format: functional; method in brief: as §4
[16] = test system: UACC-903; test: Cytotoxicity against human UACC-903 cells after 24 hrs by MTS assay; format: functional, cell-based; conditions: UACC-903, 24 h; method in brief: as §3
[17] = test system: UACC-903; test: Induction of apoptosis in human UACC-903 cells assessed as early apoptotic cells at 5 uM after 24 hrs using annexin-V-PE/7-AAD double staining by flow cytometry; format: functional; method in brief: as §4
[18] = test system: SK-MEL-37 (Homo sapiens); test: Cytotoxicity against human SK-MEL-37 cells assessed as decrease in cell viability after 72 hrs by MTS assay
[19] = test system: UACC-903; test: Induction of apoptosis in human UACC-903 cells assessed as early apoptotic cells at 1 uM after 24 hrs using annexin-V-PE/7-AAD double staining by flow cytometry; format: functional; method in brief: as §4
[20] = test system: UACC-903; test: Induction of apoptosis in human UACC-903 cells assessed as non-viable cells at 25 uM after 24 hrs using annexin-V-PE/7-AAD double staining by flow cytometry; format: functional; method in brief: as §4
[21] = test system: A375-S2; test: Cytotoxicity against human A375-S2 cells assessed as decrease in cell viability after 72 hrs by MTS assay; format: functional, cell-based; method in brief: as §3
[22] = Cytotoxicity against human A375-S2 cells after 72 hrs by MTS assay; format: functional, cell-based; conditions: A375-S2, 72 h; method in brief: as §3
[23] = test system: UACC-903; test: Induction of apoptosis in human UACC-903 cells assessed as early apoptotic cells at 25 uM after 24 hrs using annexin-V-PE/7-AAD double staining by flow cytometry; format: functional; method in brief: as §4
[24] = test system: 1205Lu; test: Cytotoxicity against human 1205 Lu cells assessed as decrease in cell viability after 72 hrs by MTS assay; format: functional, cell-based; method in brief: as §3
[25] = test system: UACC-903; test: Induction of apoptosis in human UACC-903 cells assessed as late apoptotic cells at 5 uM after 24 hrs using annexin-V-PE/7-AAD double staining by flow cytometry; format: functional; method in brief: as §4
[26] = test system: UACC-903; test: Induction of apoptosis in human UACC-903 cells assessed as non-viable cells at 1 uM after 24 hrs using annexin-V-PE/7-AAD double staining by flow cytometry; format: functional; method in brief: as §4
[27] = test system: Mus musculus; test: Systemic toxicity in Swiss Webster mouse assessed as reduction in body weight at 10 mg/kg, ip administered daily for 28 days; design: scale not given: the % may be the effect or the level left; conditions: in vivo, 672 h
[28] = test system: Mus musculus; test: Systemic toxicity in Swiss Webster mouse assessed as mortality at 10 mg/kg, ip administered every day for 28 days; format: organism-based; design: dose 10 mg/kg, route intraperitoneal; conditions: in vivo, 672 h; method in brief: as §2
[29] = test system: 1205Lu; test: Cytotoxicity against human 1205 Lu cells assessed as decrease in cell viability after 24 hrs by MTS assay; format: functional, cell-based; method in brief: as §3
[30] = test system: Mus musculus; test: Systemic toxicity in athymic Harlan Sprague-Dawley nude mouse xenografted with human UACC-903 cells assessed as mortality at 10 mg/kg, ip administered daily for 28 days; format: organism-based; design: dose 10 mg/kg, route intraperitoneal; conditions: in vivo, 672 h
[31] = Cytotoxicity against human SK-MEL-37 cells after 24 hrs by MTS assay; format: functional, cell-based; method in brief: as §3
[32] = test system: UACC-903; test: Cytotoxicity against human UACC-903 cells assessed as decrease in cell viability after 24 hrs by MTS assay; format: functional, cell-based; method in brief: as §3
[33] = test system: UACC-903; test: Induction of apoptosis in human UACC-903 cells assessed as non-viable cells at 5 uM after 24 hrs using annexin-V-PE/7-AAD double staining by flow cytometry; format: functional; method in brief: as §4
[34] = test system: UACC-903; test: Induction of apoptosis in human UACC-903 cells assessed as increase in apoptotic cells after 24 hrs using annexin-V-PE/7-AAD double staining by flow cytometry; format: functional, cell-based; method in brief: as §4
[35] = test system: A375-S2; test: Cytotoxicity against human A375-S2 cells assessed as decrease in cell viability after 24 hrs by MTS assay; format: functional, cell-based; method in brief: as §3
[36] = Cytotoxicity against human A375-S2 cells after 24 hrs by MTS assay; format: functional, cell-based; conditions: A375-S2, 24 h; method in brief: as §3
[37] = test system: Mus musculus; test: Systemic toxicity in athymic Harlan Sprague-Dawley nude mouse xenografted with human UACC-903 cells assessed as reduction in body weight at 9.5 to 10.6 mg/kg, ip administered thrice a week for 24 days; format: organism-based; design: dose 9.5-10.6 mg/kg, route intraperitoneal; conditions: in vivo, 576 h; method in brief: as §1
[38] = test system: UACC-903; test: Antitumor activity against human UACC-903 cells xenografted in athymic Harlan Sprague-Dawley nude mouse assessed as reduction in tumor growth at 9.5 to 10.6 mg/kg, ip administered thrice per week for 24 days measured after 21 days; format: functional; conditions: dose mg/kg 9.5-10.6; route intraperitoneal; method in brief: as §1

| Compound | Activity [2] | IC50 [3] [µM] | viability at 25 µM [4] [%] | viability at 5 µM [5] [%] | Activity [6] | Activity [7] | IC50 [9] [µM] | Activity [10] [%] | IC50 [11] [µM] | IC50 [12] [µM] | viability at 1 µM [13] [%] | Activity [14] | Activity [15] [%] | IC50 [16] [µM] | Activity [17] [%] | Activity [18] | Activity [19] [%] | Activity [20] [%] | Activity [21] | IC50 [22] [µM] | further results |
| --- | --- | --- | --- | --- | --- | --- | --- | --- | --- | --- | --- | --- | --- | --- | --- | --- | --- | --- | --- | --- | --- |
| O=C1c2cccc3cc([N+](=O)[O-])cc(c23)C(=O)N1CCN=C=S | Toxic | 1.73 | 1.4 | 64.7 | Dose-dependent effect | Dose-dependent effect | 5.82 | 18.6 | 3.91 | 5.5 | 72.9 | Non-toxic | 7.83 | 8.38 | 22.2 | Dose-dependent effect | 17.9 | 0.19 | Dose-dependent effect | 2.81 | growth inhibition (GI) [1]: 60%; Activity [8]: Non-toxic; Activity [23]: 79.8%; Activity [24]: Dose-dependent effect; Activity [25]: 11.9%; Activity [26]: 1.39%; Activity [27]: 10%; Activity [28]: Non-toxic; Activity [29]: Dose-dependent effect; Activity [30]: Non-toxic; IC50 [31]: 2.88 µM; Activity [32]: Dose-dependent effect; Activity [33]: 1.23%; Activity [34]: Dose-dependent effect; Activity [35]: Dose-dependent effect; IC50 [36]: 7.88 µM |
| N=C(N)SCCN1C(=O)c2cccc3cccc(c23)C1=O | Toxic | 2.15 | 42.4 | 79.7 | Dose-dependent effect | Dose-dependent effect | 22.4 | 9.64 | 18.7 | 6.85 | 89.1 | Non-toxic | 1.04 | 9.87 | 17.5 | Dose-dependent effect | 9.11 | 0.43 | Dose-dependent effect | 3.78 | Activity [37]: Non-toxic; growth inhibition (GI) [38]: 20%; Activity [23]: 47.6%; Activity [24]: Dose-dependent effect; Activity [25]: 2.41%; Activity [26]: 0.71%; Activity [28]: Non-toxic; Activity [29]: Dose-dependent effect; IC50 [31]: 3.7 µM; Activity [32]: Dose-dependent effect; Activity [33]: 0.42%; Activity [34]: Dose-dependent effect; Activity [35]: Dose-dependent effect; IC50 [36]: 6.7 µM |
